From PMC6136361 (Journal of Enzyme Inhibition and Medicinal Chemistry, 2018)
“And” between values parts separate entries of the source, which are not always exact repeats. Equal entries are not always repeated. Where two headings read alike, the source gives them in different places.

Tests used:
[1] = system: HCT-116 cells; assay: Cytotoxicity, Sulforhodamine-B; assay type: cell-based; settings: Homo sapiens
Procedure, shortened: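 SRB viability: cells seeded at 5 × 10^4–10^5/well and left to attach 24 h. Test compound (DMSO, diluted in saline) at 0.001–100 µM for 48 h, four wells per concentration; vehicle-only controls. Fixed cold 50% TCA 1 h at 4 °C, stained 0.4% SRB in 1% acetic acid 30 min, dye solubilised in 10 mM tris base pH 10.5, OD 564 nm. Survival fraction = OD treated/OD control; IC50 from survival-concentration plot; repeated three times.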

[2] = system: HepG-2 cells; assay: Cytotoxicity, Sulforhodamine-B; assay type: cell-based, human; settings: for IC50: Homo sapiens
[3] = molecular target: β-tubulin (Homo sapiens, UniProt P07437); assay: β-tubulin polymerization inhibition assay; assay type: cell-based; settings: for %β-TUB polymerization inhibition: at their IC50 values on HepG-2 cells; for β-tubulin polymerization inhibition: at their IC50 values, HepG-2 cells
Sequence of β-tubulin (P07437 whole entry): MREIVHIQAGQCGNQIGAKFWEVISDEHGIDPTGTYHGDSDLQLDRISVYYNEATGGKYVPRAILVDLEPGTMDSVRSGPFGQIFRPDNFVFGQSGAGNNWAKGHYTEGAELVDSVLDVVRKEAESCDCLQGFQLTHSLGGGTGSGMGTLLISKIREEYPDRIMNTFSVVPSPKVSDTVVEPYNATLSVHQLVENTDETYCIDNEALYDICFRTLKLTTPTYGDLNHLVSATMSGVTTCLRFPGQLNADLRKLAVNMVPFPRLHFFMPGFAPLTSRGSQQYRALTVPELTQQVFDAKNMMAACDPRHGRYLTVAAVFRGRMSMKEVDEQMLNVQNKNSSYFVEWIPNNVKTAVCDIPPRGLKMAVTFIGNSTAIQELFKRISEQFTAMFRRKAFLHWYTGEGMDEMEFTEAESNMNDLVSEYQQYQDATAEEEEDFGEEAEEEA
Sequence of β-tubulin (P68363 whole entry partner): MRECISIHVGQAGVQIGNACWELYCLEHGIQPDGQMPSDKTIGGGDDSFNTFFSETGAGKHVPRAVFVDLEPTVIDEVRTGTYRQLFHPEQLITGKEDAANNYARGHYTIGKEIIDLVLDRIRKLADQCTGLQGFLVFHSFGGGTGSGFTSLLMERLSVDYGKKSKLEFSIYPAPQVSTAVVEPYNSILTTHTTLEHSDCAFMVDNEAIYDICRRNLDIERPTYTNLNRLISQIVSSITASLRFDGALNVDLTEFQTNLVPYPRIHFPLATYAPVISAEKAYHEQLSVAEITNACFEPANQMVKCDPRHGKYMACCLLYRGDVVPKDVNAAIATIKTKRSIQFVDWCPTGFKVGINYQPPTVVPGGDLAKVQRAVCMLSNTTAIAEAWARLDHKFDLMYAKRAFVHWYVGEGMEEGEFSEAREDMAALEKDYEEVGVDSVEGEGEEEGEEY

[4] = molecular target: VEGFR-2 (Homo sapiens, UniProt P35968); assay: biochemical; assay type: biochemical
Sequence of VEGFR-2 (P35968 20-1356): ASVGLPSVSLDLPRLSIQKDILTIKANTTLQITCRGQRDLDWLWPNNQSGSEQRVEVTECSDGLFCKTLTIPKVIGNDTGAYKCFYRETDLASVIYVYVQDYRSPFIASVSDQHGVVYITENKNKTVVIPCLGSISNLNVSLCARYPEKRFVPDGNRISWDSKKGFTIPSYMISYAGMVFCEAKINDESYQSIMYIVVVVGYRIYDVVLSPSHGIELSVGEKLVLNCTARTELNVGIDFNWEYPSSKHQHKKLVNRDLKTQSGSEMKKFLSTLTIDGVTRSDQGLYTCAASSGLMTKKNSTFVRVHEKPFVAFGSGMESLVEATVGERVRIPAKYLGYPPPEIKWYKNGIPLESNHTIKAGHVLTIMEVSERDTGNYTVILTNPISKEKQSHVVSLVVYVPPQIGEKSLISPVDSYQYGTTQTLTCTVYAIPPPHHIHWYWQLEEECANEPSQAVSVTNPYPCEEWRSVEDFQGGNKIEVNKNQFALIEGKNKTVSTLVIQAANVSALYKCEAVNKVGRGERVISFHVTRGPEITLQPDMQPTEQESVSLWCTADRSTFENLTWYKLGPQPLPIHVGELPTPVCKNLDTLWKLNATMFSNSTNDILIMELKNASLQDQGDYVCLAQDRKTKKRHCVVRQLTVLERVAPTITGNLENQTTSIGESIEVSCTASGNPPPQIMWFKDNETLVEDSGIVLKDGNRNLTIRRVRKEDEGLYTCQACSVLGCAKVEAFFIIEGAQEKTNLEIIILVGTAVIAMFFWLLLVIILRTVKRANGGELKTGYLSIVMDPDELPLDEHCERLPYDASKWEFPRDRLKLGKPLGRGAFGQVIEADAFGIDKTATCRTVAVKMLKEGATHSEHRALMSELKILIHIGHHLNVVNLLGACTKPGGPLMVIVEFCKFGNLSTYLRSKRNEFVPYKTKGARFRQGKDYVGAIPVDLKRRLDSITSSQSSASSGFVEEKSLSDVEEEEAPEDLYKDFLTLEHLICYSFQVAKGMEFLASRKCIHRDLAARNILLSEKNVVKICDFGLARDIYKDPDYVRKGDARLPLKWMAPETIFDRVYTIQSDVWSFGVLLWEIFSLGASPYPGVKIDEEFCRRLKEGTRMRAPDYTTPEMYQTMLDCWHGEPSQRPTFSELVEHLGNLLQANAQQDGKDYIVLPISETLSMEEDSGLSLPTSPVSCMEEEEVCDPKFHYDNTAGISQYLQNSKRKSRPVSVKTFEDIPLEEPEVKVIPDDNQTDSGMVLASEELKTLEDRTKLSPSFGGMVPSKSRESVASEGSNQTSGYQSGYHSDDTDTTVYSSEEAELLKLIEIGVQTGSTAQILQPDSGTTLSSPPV

[5] = system: HepG-2 cells; assay: DNA-flow cytometry cell cycle analysis; assay type: cell-based, human; settings: HepG-2, at IC50, 24 h; for apoptotic sub-G1 cell population: control 0.10%
Procedure, shortened: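 HepG-2 cells exposed to test compound for 24 h, with an untreated control. Cells washed twice in ice-cold PBS, pelleted, fixed in ice-cold 70% ethanol, treated with 0.1 mg/mL RNase and stained with propidium iodide. DNA content measured by flow cytometry to give cell-cycle phase distribution. Fold change versus control; mean ± SEM, n = 4, one-way ANOVA with Tukey test.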

[6] = system: Bax; assay: ELISA immunoassay of Bax level in HepG-2 cells; assay type: cell-based, human; settings: for Bax level, fold increase compared to the control: HepG-2, at IC50, 24 h
[7] = system: Bcl-2; assay: ELISA immunoassay of Bcl-2 level in HepG-2 cells; assay type: cell-based, human; settings: HepG-2, at IC50, 24 h
[8] = system: p53; assay: ELISA immunoassay of p53 level in HepG-2 cells; assay type: cell-based, human; settings: HepG-2, at IC50, 24 h
[9] = system: caspase-7; assay: ELISA immunoassay of active caspase-7 level in HepG-2 cells; assay type: cell-based, human; settings: HepG-2, at IC50, 24 h
[10] = system: HepG-2 cells; assay: FITC-annexin V / PI staining for apoptosis; assay type: cell-based, human; settings: HepG-2, at IC50, 24 h; for late apoptotic cells percentage (Q2): control 0.34%
[11] = system: caspase-3; assay: ELISA immunoassay of active caspase-3 level in HepG-2 cells; assay type: cell-based, human; settings: HepG-2, at IC50, 24 h
[12] = HCT-116, 48 h, read-out: IC50 HCT-116
[13] = HepG2, 48 h, read-out: IC50 HepG-2
[14] = HepG2, read-out: Experimental cytotoxicity pIC50 (converted)

| IC50 [4] | SMILES | IC50 [1, 12] | IC50 [2, 13] | IC50 ([2]; HepG2, read-out: HepG-2 IC50) | IC50 [2, 14] | also measured |
| --- | --- | --- | --- | --- | --- | --- |
|  | COc1ccc(NC(=O)c2c(Nc3ccccc3)sc(C#N)c2NC(=O)CNc2ccccc2)cc1 [Compound 4, 5-Cyano-N-(4-methoxyphenyl)-2-phenylamino-4-(2-phenylamino-acetamido)thiophene-3-carboxamide] | 64.1 ± 7.51 µM | 74.3 ± 5.98 µM |  |  |  |
|  | COc1ccc(NC(=O)c2c(Nc3ccccc3)sc(C#N)c2NC(=O)CNc2ccc(Cl)cc2)cc1 [Compound 5, 4-[2-(4-Chlorophenyl)aminoacetamido]-5-cyano-N-(4-methoxyphenyl)-2-phenylaminothiophene-3-carboxamide] | 7.83 ± 0.61 µM | 1.92 ± 0.12 µM | 1.92 µM |  | %β-TUB polymerization inhibition [3]: 72.61 ± 0.14%; β-tubulin polymerization inhibition [3]: 72% and 73%; fold more potent than Sorafenib against VEGFR-2 [4]: 4 fold; G2/M arrest, fold increase compared to the control [5]: about 2 fold; apoptotic sub-G1 cell population [5]: 8.23%; Bax/Bcl-2 ratio, fold elevation compared to the control ([6]; HepG-2, at IC50): 30 fold; Bax level, fold increase compared to the control [6]: 6.6 fold; Bcl-2 level, fold decrease compared to the control [7]: 2.2 fold; p53 protein level, fold increase compared with the control [8]: about 3.4 fold; caspase-7 level, fold increase compared to the control [9]: ~6.9 fold; early apoptosis fold increase vs control [10]: 8 fold; late apoptosis fold increase vs control [10]: 23 fold; late apoptotic cells percentage (Q2) [10]: 7.85%; early apoptotic cells percentage (Q4) ([10]; control 0.72%): 5.47%; fold higher cytotoxicity than Sorafenib ([2]; HepG-2 cells): 2.31 fold and 2.3 fold; caspase-3 level, fold increase compared to the control [11]: about 11.2 fold |
| 0.93 ± 0.19 µM | COc1ccc(NC(=O)c2c(Nc3ccccc3)sc(C#N)c2NC(=O)CNc2ccc(Br)cc2)cc1 [Compound 6, 4-[2-(4-Bromophenyl)amino-acetamido]-5-cyano-N-(4-methoxyphenyl)-2-phenylaminothiophene-3-carboxamide] | 3.13 ± 0.21 µM | 3.51 ± 0.22 µM | 3.51 µM | 3.5 µM |  |
|  | COc1ccc(NC(=O)c2c(Nc3ccccc3)sc(C#N)c2NC(=O)CNc2ccc(C)cc2)cc1 [Compound 7, 5-Cyano-N-(4-methoxyphenyl)-2-phenylamino-4-[2-(4-methylphenyl)amino-acetamido]thiophene-3-carboxamide] | 18.4 ± 1.23 µM | 24.3 ± 1.96 µM |  | 24 µM |  |
|  | COc1ccc(NC(=O)c2c(Nc3ccccc3)sc(C#N)c2NC(=O)CNc2ccc(O)cc2)cc1 [Compound 8, 5-Cyano-N-(4-methoxyphenyl)-4-[2-(4-hydroxyphenyl)amino-acetamido]-2-phenylaminothiophene-3-carboxamide] | 16.2 ± 1.52 µM | 10.4 ± 1.08 µM |  | 10.4 µM |  |
|  | COc1ccc(NCC(=O)Nc2c(C#N)sc(Nc3ccccc3)c2C(=O)Nc2ccc(OC)cc2)cc1 [Compound 9, 5-Cyano-N-(4-methoxyphenyl)-4-[2-(4-methoxyphenyl)amino-acetamido]-2-phenylaminothiophene-3-carboxamide] | 21.4 ± 1.92 µM | 14.3 ± 1.23 µM |  | 14 µM |  |
| 3.92 ± 0.16 µM | COc1ccc(NC(=O)c2c(Nc3ccccc3)sc(C#N)c2NC(=O)CNc2ccc([N+](=O)[O-])cc2)cc1 [Compound 10, 5-Cyano-N-(4-methoxyphenyl)-4-[2-(4-nitrophenyl)aminoacetamido]-2-phenylaminothiophene-3-carboxamide] | 5.12 ± 0.42 µM | 9.71 ± 0.86 µM | 9.71 µM | 9.7 µM |  |
|  | COc1ccc(NC(=O)c2c(Nc3ccccc3)sc(C#N)c2NC(=O)CNc2ccccc2Cl)cc1 [Compound 11, 5-Cyano-N-(4-methoxyphenyl)-4-[2-(2-chlorophenyl)aminoacetamido]-2-phenylaminothiophene-3-carboxamide] | 52.2 ± 5.54 µM | 31.3 ± 3.61 µM |  |  |  |
|  | COc1ccc(NC(=O)c2c(Nc3ccccc3)sc(C#N)c2NC(=O)CNc2ccccc2[N+](=O)[O-])cc1 [Compound 12, 5-Cyano-N-(4-methoxyphenyl)-4-[2-(2-nitrophenyl)amino-acetamido]-2-phenylaminothiophene-3-carboxamide] | 60.1 ± 7.41 µM | 43.3 ± 4.23 µM |  |  |  |
|  | COc1ccc(NC(=O)c2c(Nc3ccccc3)sc(C#N)c2NC(=O)CNc2ccc(OC)c(OC)c2)cc1 [Compound 13, 5-Cyano-N-(4-methoxyphenyl)-4-[2-(3,4-dimethoxyphenyl)amino-acetamido]-2-phenylaminothiophene-3-carboxamide] | 10.3 ± 1.31 µM | 15.2 ± 1.62 µM |  | 15.2 µM |  |
|  | COc1ccc(NC(=O)c2c(Nc3ccccc3)sc(C(=O)NN=Cc3ccccc3)c2NC(C)=O)cc1 [Compound 16, 4-Acetamido-5-(2-benzylidenehydrazinocarbonyl)-N-(4-methoxyphenyl)-2-phenylaminothiophene-3-carboxamide] | 19.2 ± 1.46 µM | 21.4 ± 2.91 µM |  | 21 µM |  |
| 5.91 ± 0.23 µM | COc1ccc(NC(=O)c2c(Nc3ccccc3)sc(C(=O)NN=Cc3ccc(Cl)cc3)c2NC(C)=O)cc1 [Compound 17, 4-Acetamido-5-[2-(4-chlorobenzylidene)hydrazinocarbonyl]-N-(4-methoxyphenyl)-2-phenylaminothiophene-3-carboxamide] | 9.24 ± 1.02 µM | 9.5 ± 0.86 µM | 9.5 µM | 9.5 µM |  |
|  | COc1ccc(NC(=O)c2c(Nc3ccccc3)sc(C(=O)NN=Cc3ccc(Br)cc3)c2NC(C)=O)cc1 [Compound 18, 4-Acetamido-5-[2-(4-bromobenzylidene)hydrazinocarbonyl]-N-(4-methoxyphenyl)-2-phenylaminothiophene-3-carboxamide] | 7.41 ± 0.62 µM | 10.1 ± 1.12 µM |  | 10.4 µM |  |
|  | COc1ccc(NC(=O)c2c(Nc3ccccc3)sc(C(=O)NN=Cc3ccc(C)cc3)c2NC(C)=O)cc1 [Compound 19, 4-Acetamido-5-[2-(4-methylbenzylidene)hydrazinocarbonyl]-N-(4-methoxyphenyl)-2-phenylaminothiophene-3-carboxamide] | 21.4 ± 1.82 µM | 12.2 ± 1.31 µM |  | 12.2 µM |  |
| 1.71 ± 0.21 µM | COc1ccc(C=NNC(=O)c2sc(Nc3ccccc3)c(C(=O)Nc3ccc(OC)cc3)c2NC(C)=O)cc1 [Compound 20, 4-Acetamido-5-[2-(4-methoxybenzylidene)hydrazinocarbonyl] -N-(4-methoxyphenyl)-2-(phenylamino)thiophene-3-carboxamide] | 3.12 ± 0.31 µM | 4.96 ± 0.45 µM | 4.96 µM | 8.7 µM |  |
| 1.29 ± 0.13 µM | COc1ccc(NC(=O)c2c(Nc3ccccc3)sc(C(=O)NN=Cc3ccc(OC)c(O)c3)c2NC(C)=O)cc1 [Compound 21, 4-Acetamido-5-[2-(3-hydroxy-4-methoxybenzylidene) hydrazinocarbonyl]-N-(4-methoxyphenyl)-2-phenylaminothiophene-3-carboxamide] | 4.32 ± 0.11 µM | 2.61 ± 0.12 µM | 2.61 µM |  | %β-TUB polymerization inhibition [3]: 85.95 ± 0.21%; β-tubulin polymerization inhibition [3]: 86%; G2/M arrest, fold increase compared to the control [5]: ~1.9 fold; apoptotic sub-G1 cell population [5]: 6.07%; Bax level, fold increase compared to the control [6]: 11.8 fold; Bcl-2 level, fold decrease compared to the control [7]: 2.5 fold; p53 protein level, fold increase compared with the control [8]: ~1.7 fold; caspase-7 level, fold increase compared to the control [9]: 5.9 fold; early apoptosis fold increase vs control [10]: 6 fold; late apoptosis fold increase vs control [10]: 21 fold; late apoptotic cells percentage (Q2) [10]: 7.2%; caspase-3 level, fold increase compared to the control [11]: 9.2 fold |
| 5.21 ± 0.32 µM | COc1ccc(NC(=O)c2c(Nc3ccccc3)sc(C(=O)NN=Cc3cc(OC)c(OC)c(OC)c3)c2NC(C)=O)cc1 [Compound 23, 4-Acetamido-N-(p-methoxyphenyl)-2-phenylamino-5-[2-(3,4,5-trimethoxybenzylidene)hydrazinocarbonyl]thiophene-3-carboxamide] | 6.46 ± 0.49 µM | 10.82 ± 0.065 µM | 10.8 µM | 5.1 µM |  |
|  | CNC(=O)c1cc(Oc2ccc(NC(=O)Nc3ccc(Cl)c(C(F)(F)F)c3)cc2)ccn1 [Sorafenib, reference compound] |  |  | 4.43 µM |  | IC50 ([1]; HCT-116, read-out: IC50 against HCT-116 cells): 3.22 µM |
